From ChEMBL document CHEMBL1137768, “Synthesis and in vitro anti Mycobacterium tuberculosis activity of a series of phthalimide derivatives” (Bioorg Med Chem, 2009)
Values after ≈ are worked out from the molar mass of the structure shown.

Key:
J774 = experiment: Cytotoxicity against mouse J774 cells after 24 hrs; format: cell-based; conditions: J774, 24 h
Procedure, shortened: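 J774 cells kept in RPMI with 10% FBS at 37 °C, 5% CO2, then seeded and allowed to adhere for 24 h. Exposed 24 h to compound at 625 down to 0.6 (twofold series). Resazurin added for 6 h and fluorescence read at 530/590 nm. IC50 taken as concentration giving 50% viability relative to control.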

[1] = system: Mycobacterium tuberculosis; experiment: Antimycobacterial activity against Mycobacterium tuberculosis H37Rv ATCC 27294 after 7 days by Microplate Alamar blue assay; format: functional; conditions: H37Rv ATCC 27294, 168 h
Procedure, shortened: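 DMSO stocks diluted in Middlebrook 7H9 with OADC to final 0.15–250 µg/mL. Inoculum matched to McFarland No. 1, diluted 1:25, then added with compound in 96-well plates. Triplicates incubated 7 days at 37 °C, then resazurin added. Fluorescence read at 530/590 nm. MIC = lowest concentration giving 90% growth inhibition. Isoniazid standard run each time.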

| SMILES | IC50 (J774) | MIC [1] |
| --- | --- | --- |
| O=C(NN1C(=O)c2ccccc2C1=O)c1ccncc1 | 625 µg/mL (≈ 2340 µM) | 5 µg/mL (≈ 18.7 µM) |
| Cc1ccnc(NS(=O)(=O)c2ccc(N3C(=O)c4ccccc4C3=O)cc2)n1 |  | > 250 µg/mL |
| COc1cnc(NS(=O)(=O)c2ccc(N3C(=O)c4ccccc4C3=O)cc2)nc1 |  | > 250 µg/mL |
| Cc1cc(NS(=O)(=O)c2ccc(N3C(=O)c4ccccc4C3=O)cc2)no1 |  | 125 µg/mL (≈ 326 µM) |
| Nc1ccc(S(=O)(=O)c2ccc(N3C(=O)c4ccccc4C3=O)cc2)cc1 | 312 µg/mL (≈ 826 µM) | 7.8 µg/mL (≈ 20.6 µM) |
| O=C1c2ccccc2C(=O)N1c1ccc(S(=O)(=O)Nc2ccccn2)cc1 |  | > 250 µg/mL |
| O=C1c2ccccc2C(=O)N1c1ccc(S(=O)(=O)Nc2ncccn2)cc1 | 312 µg/mL (≈ 822 µM) | 3.9 µg/mL (≈ 10.3 µM) |
| Cc1cc(C)nc(NS(=O)(=O)c2ccc(N3C(=O)c4ccccc4C3=O)cc2)n1 |  | > 250 µg/mL |
| O=C1c2ccccc2C(=O)N1c1ccc(S(=O)(=O)c2ccc(N3C(=O)c4ccccc4C3=O)cc2)cc1 |  | > 250 µg/mL |
| NS(=O)(=O)c1ccc(N2C(=O)c3ccccc3C2=O)cc1 |  | > 250 µg/mL |
| N=C(N)NS(=O)(=O)c1ccc(N2C(=O)c3ccccc3C2=O)cc1 |  | 125 µg/mL (≈ 363 µM) |
| NNC(=O)c1ccncc1 [ISONIAZID] |  | 0.02 µg/mL (≈ 0.146 µM) |
